Assay outcomes as filed in PubChem BioAssay.
GASC1 inh – blocks human GASC-1 (KDM4C) demethylase activity; GST-KDM4C 2-372, H3K9me3 peptide, LANCE TR-FRET; inhibition, % at 12.5 µM; hit rate 0.15% among 96,000;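 active = mean replicate inhibition above about 25%, with at least 55% of replicates also reaching it, limit read from the data, passing the limit was not always enough; inconclusive = only one of those two conditions met; inactive = neither condition met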
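System – N-terminal GST-fused human GASC-1 (KDM4C) fragment, residues 2-372 · Input – enzyme final amount 10 nM · Technique – LANCE TR-FRET, Eu antibody, ULight-streptavidin, EDTA, ex 340 nm, em 618/671 nm · Medium – HEPES buffer, pH 7.5, plus ascorbate · Incubation – enzyme reaction 30 min, then detection 60 min, both room temperature · Reagent – H3K9me3 peptide with Fe(II)/2OG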
IDH1 R132H inh – inhibitors of human IDH1 R132H; IDH1 R132H reductase, diaphorase/resazurin fluorescence, 60 min; O75874; inhibition, % at 10 µM; hit rate 0.18% among 70,000; in the data active = inhibition above about 34%; inconclusive = no clear call, values can overlap the other calls; inactive = below about 11%;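 note: 0% = DMSO and 100% = no enzyme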
Target sequence (O75874 whole entry R132H): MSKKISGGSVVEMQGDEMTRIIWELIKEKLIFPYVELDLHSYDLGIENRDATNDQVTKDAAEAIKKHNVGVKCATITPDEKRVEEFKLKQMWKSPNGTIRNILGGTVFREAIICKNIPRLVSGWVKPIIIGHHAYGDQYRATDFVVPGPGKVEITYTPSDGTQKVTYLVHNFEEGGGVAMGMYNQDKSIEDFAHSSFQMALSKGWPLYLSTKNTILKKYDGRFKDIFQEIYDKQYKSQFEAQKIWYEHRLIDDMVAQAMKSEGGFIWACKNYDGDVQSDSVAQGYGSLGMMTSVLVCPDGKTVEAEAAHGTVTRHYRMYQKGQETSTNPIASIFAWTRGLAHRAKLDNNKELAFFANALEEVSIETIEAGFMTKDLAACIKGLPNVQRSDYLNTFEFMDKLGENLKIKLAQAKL
T cruzi growth-1 – blocks T. cruzi growth in NIH3T3 culture; T. cruzi beta-gal in NIH3T3, GalScreen luminescence, 90 h; inhibition, % at 8.34 µM; hit rate 5.9% among 77,000; AID 624255;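 active = mean inhibition above about 93%, with at least 55% of replicates each passing it, limit read from the data, passing the limit was not always enough; inconclusive = only one of those two conditions holds; inactive = neither condition holds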
Pf Dd2 inh – blocks growth of Plasmodium falciparum Dd2 parasites. P. falciparum Dd2 growth, SYBR Green, 72 h; hits give low values. hit rate 2.3% among 94,000. activity change, % at 10 µM; in the data active = activity change below about -80%; inconclusive = no clear call, values can overlap the other calls
T cruzi growth-2 – blocks T. cruzi growth in NIH3T3 host cells; shares compounds with T cruzi growth-1; T. cruzi beta-gal in NIH3T3, GalScreen luminescence, 90 h; inhibition, % at 8.35 µM; hit rate 72% among 5,600; AID 651739;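 active = mean replicate inhibition above about 95% and at least 55% of replicates individually reaching it, limit read from the data; inconclusive = only one of the two criteria is met; inactive = neither criterion is met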
T cruzi growth-3 – Trypanosoma cruzi proliferation inhibition. shares compounds with T cruzi growth-1. T. cruzi beta-gal in NIH3T3, GalScreen luminescence, 90 h. inhibition, % at 2.09 µM. hit rate 21% among 5,600. AID 651740;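 active = mean inhibition above about 95%, with at least 55% of replicates also reaching it, limit read from the data; inconclusive = meets just one of the two conditions; inactive = meets neither condition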;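 note: plate controls were neutral control median for no effect and positive control median for full effect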
3T3 cytotox – kills mouse NIH/3T3 fibroblasts; shares compounds with T cruzi growth-1; NIH/3T3 viability, CellTiter-Glo ATP luminescence, 90 h; cytotoxicity (signal decrease), % at 8.35 µM; hit rate 14% among 5,600; AID 651742;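 active = mean signal decrease across replicates above about 35% based on untreated-well scatter, with enough replicates individually passing, limit read from the data; inconclusive = no rule stated though some were filed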;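 note: 0% = median of neutral control wells and 100% = median of positive control wells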
3T3 cytotox 2 – cytotoxicity in mouse NIH/3T3 fibroblasts; NIH/3T3 viability, CellTiter-Glo ATP luminescence, 90 h; hit rate 56% among 5,600; inhibition, % at 24.9 µM; shares compounds with T cruzi growth-1;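 active = mean loss of cell viability signal at or above a set limit, and enough replicates individually reaching it; inconclusive = meets only the mean limit or only the replicate share; inactive = meets neither condition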;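 note: 0% = median of neutral control wells and 100% = median of positive control wells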
* hit, by the source's call. In the library only some 5.9% were active in any assay of this set; here they are far more common.

For C/C=C/c1ccc([C@@H]2[C@@H](CO)N3CCCCN(S(=O)(=O)c4cccc(C)c4)C[C@@H]23)cc1 the results were GASC1 inh 0, T cruzi growth-1 108*, Pf Dd2 inh -37, T cruzi growth-2 100*, T cruzi growth-3 81, 3T3 cytotox -6 and 3T3 cytotox 2 73*.
For C[C@H](CO)N1C[C@H](C)[C@H](CN(C)C(=O)Nc2cccc3ccccc23)Oc2ccc(NC(=O)Nc3ccc(C(F)(F)F)cc3)cc2C1=O the results were GASC1 inh -3, IDH1 R132H inh 0, T cruzi growth-1 33 and Pf Dd2 inh -62.
Screening O=C1C[C@H](c2ccc(O)cc2)Oc2c1c(O)cc(O)c2[C@@H]1C(=O)c2c(O)cc(O)cc2O[C@H]1c1ccc(O)cc1 returned IDH1 R132H inh 4.
Screening Clc1ccc(CSc2nnc(-c3cccs3)n2Cc2ccco2)c(Cl)c1 returned IDH1 R132H inh -1.
Screening CCCN1[C@H](C(=O)N(C)C)[C@@H](CO)[C@@H]2Cn3c(ccc(/C=C/c4ccccc4)c3=O)[C@@H]21 returned GASC1 inh 3 and T cruzi growth-1 34.
O=C(CSc1nc2ccccc2s1)Nc1ccccc1N1CCOCC1 was read as IDH1 R132H inh 0.
For O=C(C1CCOCC1)N1C[C@@H]2[C@H](c3ccccc31)[C@H](CO)N2C(=O)Cc1ccccc1 the results were GASC1 inh -3, T cruzi growth-1 8 and Pf Dd2 inh 19.
O=S(=O)(Cc1ccccc1)N1CCCCN2[C@H](CO)[C@@H](c3ccc(-c4cncnc4)cc3)[C@@H]2C1 was read as GASC1 inh -1, T cruzi growth-1 65 and Pf Dd2 inh -9.
`COc1cccc(-c2ccc3c(c2)O[C@@H](CN(C)C(=O)C2CCC2)[C@H](C)CN([C@@H](C)CO)S3(=O)=O)c1` gave GASC1 inh 3, IDH1 R132H inh 0, T cruzi growth-1 110*, Pf Dd2 inh -54, T cruzi growth-2 97*, T cruzi growth-3 inconclusive, 3T3 cytotox 26 and 3T3 cytotox 2 27*.
Screening C[C@@H]1CN([C@@H](C)CO)C(=O)c2cc(NS(=O)(=O)c3ccc(Cl)cc3)ccc2O[C@@H](C)CCCCO[C@@H]1CN(C)C(=O)Nc1cccc2ccccc12 returned GASC1 inh 0, IDH1 R132H inh 1, T cruzi growth-1 99*, Pf Dd2 inh -75, T cruzi growth-2 105*, T cruzi growth-3 inconclusive, 3T3 cytotox 16 and 3T3 cytotox 2 18.
Screening C[C@@H]1CN([C@H](C)CO)S(=O)(=O)c2ccc(C#CC3CCCC3)cc2O[C@@H]1CN(C)C(=O)c1cccc(F)c1 returned GASC1 inh -2, T cruzi growth-1 123*, Pf Dd2 inh -59, T cruzi growth-2 95*, T cruzi growth-3 inconclusive, 3T3 cytotox 11 and 3T3 cytotox 2 103*.
`C[C@@H]1CCCCO[C@H](CN(C)Cc2ccc(Cl)c(Cl)c2)[C@H](C)CN([C@@H](C)CO)C(=O)c2cc(NC(=O)Nc3ccc(C(F)(F)F)cc3)ccc2O1` gave GASC1 inh 1, IDH1 R132H inh 0, T cruzi growth-1 60 and Pf Dd2 inh inconclusive.
C[C@H](CO)N1C[C@H](C)[C@@H](CN(C)C)OCCCC[C@H](C)Oc2ccc(NC(=O)c3ccncc3)cc2C1=O was read as GASC1 inh 0, IDH1 R132H inh 2 and T cruzi growth-1 3.
Screening O=C(C1CCCC1)N1CCCCN2[C@H](CO)[C@H](c3ccc(C#CC4(O)CCCC4)cc3)[C@@H]2C1 returned T cruzi growth-1 103*, Pf Dd2 inh 6, T cruzi growth-2 99*, T cruzi growth-3 76, 3T3 cytotox 9 and 3T3 cytotox 2 26.
`C[C@@H]1CCCCO[C@H](CN(C)C)[C@@H](C)CN([C@H](C)CO)C(=O)c2cc(NC(=O)Nc3cccc4ccccc34)ccc2O1` gave GASC1 inh 5, T cruzi growth-1 69 and Pf Dd2 inh 23.
C[C@H]1CN([C@@H](C)CO)S(=O)(=O)c2ccc(C#Cc3ccc(F)cc3)cc2O[C@@H]1CN(C)C(=O)c1ccccn1 was read as GASC1 inh -1, T cruzi growth-1 inconclusive, Pf Dd2 inh -66, T cruzi growth-2 102*, T cruzi growth-3 29, 3T3 cytotox 1 and 3T3 cytotox 2 52*.
`N#C[C@H]1[C@H](c2ccc(C#Cc3cccc(F)c3)cc2)[C@@H](CO)N1C(=O)C1CCC1` gave GASC1 inh -1, T cruzi growth-1 97*, Pf Dd2 inh -52, T cruzi growth-2 97*, T cruzi growth-3 109*, 3T3 cytotox 17 and 3T3 cytotox 2 12.
`Cc1ccc(S(=O)(=O)Nc2ccc3c(c2)C(=O)N([C@@H](C)CO)C[C@@H](C)[C@@H](CN(C)Cc2ccc4c(c2)OCO4)OCCCC[C@H](C)O3)cc1` gave GASC1 inh 0, T cruzi growth-1 inconclusive, Pf Dd2 inh -63, T cruzi growth-2 86, T cruzi growth-3 inconclusive, 3T3 cytotox 61* and 3T3 cytotox 2 104*.
C[C@H](CO)N1C[C@H](C)[C@H](CN(C)Cc2ccc(Oc3ccccc3)cc2)Oc2c(NC(=O)Nc3cccc4ccccc34)cccc2C1=O was read as GASC1 inh -5, IDH1 R132H inh -1, T cruzi growth-1 98*, Pf Dd2 inh -78, T cruzi growth-2 99*, T cruzi growth-3 109*, 3T3 cytotox 19 and 3T3 cytotox 2 inconclusive.
Cc1ccc(S(=O)(=O)NCC(=O)Nc2ccc(F)cc2F)cc1 was read as IDH1 R132H inh 0.
For CCC(=O)N1CCCCN2[C@H](C1)[C@H](c1ccc(C#Cc3ccccc3F)cc1)[C@@H]2CO the results were GASC1 inh -1, T cruzi growth-1 inconclusive, Pf Dd2 inh -19, T cruzi growth-2 74, T cruzi growth-3 29, 3T3 cytotox 40* and 3T3 cytotox 2 95*.
Screening CCC(=O)N1CCCCN2[C@H](C1)[C@@H](c1ccc(C#Cc3ccccc3)cc1)[C@@H]2CO returned GASC1 inh 0, T cruzi growth-1 94 and Pf Dd2 inh -5.
For COc1ccccc1-n1c(CN2C(=O)c3ccccc3C2=O)nc2ccccc2c1=O the results were IDH1 R132H inh 0.
